Among the data in ChEMBL document CHEMBL5033998, “Discovery of DDO-2213 as a Potent and Orally Bioavailable Inhibitor of the WDR5-Mixed Lineage Leukemia 1 Protein-Protein Interaction for the Treatment of MLL Fusion Leukemia” (J Med Chem, 2021) are IC50, Papp and inhibition values, retold here.

The structures appear in SMILES notation. Bounds are passed on as bounds.

Data set [1] concerns the target Histone-lysine N-methyltransferase 2A/WDR5 (Homo sapiens, UniProt P61964). Nature of the data set: Inhibition of MLL1-WDR5 (unknown origin) protein-protein interaction using Thr-FAM as probe by fluorescence polarization competition assay. A digest of the protocol:
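Competitive FP with WDR5 and 10mer-Thr-FAM probe in 100 mM KH2PO4, 25 mM KCl, 0.01% Triton X-100, pH 6.5; read at λex 485 ± 25 nm, λem 535 ± 25 nm. IC50 from three independent replicates ± SD.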
For orientation: Polarisation of emitted light reports the rotation of a fluorescent probe.

The next data set relates to K562. In words: Antiproliferative activity against human K562 cells assessed as cell viability incubated for 72 hrs by CCK8 assay. The data set is classed as functional, cell-based. The conditions noted are these: K562, 72 h. A digest of the protocol:
(§1)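 Cells seeded at 3000–6000 per well, exposed to inhibitor at several concentrations for 72 h; viability read with CCK8 kit. MV4-11 and K562 grown in modified IMDM + 10% FBS, pen/strep; MOLM-13 in RPMI-1640 + 10% FBS; HUVEC in modified DMEM + 10% FBS; 37 °C, 5% CO2. IC50 as mean ± SD of three independent experiments.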
For orientation: Tetrazolium dyes change colour on reduction, which living cells bring about.

The test system of another data set is MOLM-13. Nature of the data set: Antiproliferative activity against human MOLM-13 cells assessed as cell viability incubated for 72 hrs by CCK8 assay. The data set is classed as functional, cell-based. The conditions noted are these: MOLM-13, 72 h. A digest of the protocol:
as §1

Another data set has as its system HUVEC. In words: Antiproliferative activity against human HUVEC cells assessed as cell viability incubated for 72 hrs by CCK8 assay. The format is cell-based. A digest of the protocol:
as §1

Another data set deals with MV4-11. In words: Antiproliferative activity against human MV4-11 cells assessed as cell viability incubated for 72 hrs by CCK8 assay. The format is functional, cell-based. The conditions noted are these: MV4-11, 72 h. In short, it runs like this: as §1
The nature of data set [2]: Permeability of compound at pH 7.4 incubated for 4 hrs by PAMPA assay. The conditions noted are these: read-out: permeability. The data set is classed as ADME. In short, it runs like this: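 Double-sink PAMPA: compound diluted in pH 7.4 donor buffer, permeation through artificial membrane to acceptor over 4 h at 25 °C; donor and acceptor read by UV; mean ± SD of three independent experiments.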
(In general: PAMPA measures passive passage across an artificial lipid membrane.)

Data set [3] has as its target Histone-lysine N-methyltransferase 2A/WDR5 (Homo sapiens) (UniProt P61964+Q03164). In words: Inhibition of MLL1-WDR5 (unknown origin) protein-protein interaction at 100 uM by competitive fluorescence polarization assay.

As usually defined, the IC50 is the concentration needed to halve the response being measured. `CN1CCN(c2cc(F)c(-c3ccc(C(=O)N4CCC(O)CC4)cc3)cc2Nc2ncnc(Cl)c2N)CC1` showed an IC50 in data set [1] of 33 µM.

The compound `Nc1c(Cl)ncnc1Nc1cc([N+](=O)[O-])ccc1N1CCOCC1` came in with a 50% inhibitory concentration (IC50) in data set [1] of more than 50 µM.

With `Nc1c(Cl)ncnc1Nc1cc([N+](=O)[O-])ccc1N1CCN(c2ccccc2)CC1`, in data set [1], the half-inhibitory concentration (IC50) is more than 50 µM.

Turning to `CN1CCN(c2ccc(-c3ccc(C(=O)NCCCN4CCOCC4)cc3)c(F)c2Nc2ncnc(Cl)c2N)CC1`, in data set [1], the IC50 came out at 69 µM.

Take `Cc1nc(Cl)c(N)c(Nc2cc([N+](=O)[O-])ccc2N2CCN(C)CC2)n1`: the IC50 in data set [1] was found to be 12.1 µM.

On to `CN1CCN(c2ccc(-c3ccc(NC(=O)CC4CCOCC4)cc3)c(F)c2Nc2ncnc(Cl)c2N)CC1`, for which, in data set [1], the IC50 turned out to be 85 µM.

In data set [1], `Nc1c(Cl)ncnc1Nc1cc([N+](=O)[O-])ccc1N1CCN(CCO)CC1` yielded an IC50 of more than 50 µM.

Turning to `CN1CCN(c2cc(F)c(-c3ccc(C(=O)NCCN4CCOCC4)cc3)cc2Nc2ncnc(Cl)c2N)CC1`, the IC50 in the data set on K562 is more than 100 µM; in the data set with MOLM-13, 23.1 µM; in the data set on HUVEC, more than 100 µM; with MV4-11, 27.7 µM; in data set [1], 74 µM. Also, in data set [2], the Papp at 4 h was 10.5 ×10⁻⁶ cm/s.

In turn, `Nc1c(Cl)ncnc1Nc1cc([N+](=O)[O-])ccc1N1CCN(C2CC2)CC1` returned an IC50 in data set [1] of more than 50 µM.

Turning to `Cc1nc(Cl)cc(Nc2cc([N+](=O)[O-])ccc2N2CCN(C)CC2)n1`, the IC50 in data set [1] was more than 50 µM.

Consider `CN1CCN(c2ccc(-c3ccc(NC(=O)C4CCOCC4)cc3)c(F)c2Nc2ncnc(Cl)c2N)CC1`, for which, in data set [1], the IC50 was determined as 176 µM.

As to `Nc1c(Cl)ncnc1Nc1cc([N+](=O)[O-])ccc1N1CCNCC1`, the half-inhibitory concentration (IC50) in data set [1] came to 45.1 µM.

Compound `Cc1c(Cl)ncnc1Nc1cc([N+](=O)[O-])ccc1N1CCN(C)CC1` showed an IC50 in data set [1] of more than 50 µM.

With `CN1CCN(c2ccc([N+](=O)[O-])cc2Nc2cc(N3CCCC3)ncn2)CC1`, the IC50 in data set [1] was more than 50 µM.

With `CN1CCN(c2cc(F)c(-c3ccc(C(=O)NCC4CCOCC4)cc3)cc2Nc2ncnc(Cl)c2N)CC1`, the IC50 was 81.7 µM in the data set with K562; 12.3 µM in the data set with MOLM-13; more than 100 µM with HUVEC; 15.7 µM in the data set on MV4-11; 36 µM in data set [1]. Further, the Papp at 4 h in data set [2] came out at 16.9 ×10⁻⁶ cm/s.

Take `CN1CCN(C(=O)c2ccc(-c3ccc(N4CCN(C)CC4)c(Nc4ncnc(Cl)c4N)c3)cc2)CC1`: in data set [1], the 50% inhibitory concentration (IC50) was 0.22 µM.

In data set [1], `CN1CCN(c2ccc(-c3ccc(C(=O)N4CCOCC4)cc3)c(F)c2Nc2ncnc(Cl)c2N)CC1` showed a half-maximal inhibitory concentration (IC50) of 117 µM.

`CN1CCN(c2ccc(-c3ccc(C(=O)N4CCC(C)(O)CC4)cc3)cc2Nc2ncnc(Cl)c2N)CC1` had an IC50 in data set [1] of 0.16 µM.

For the compound `CN1CCN(c2ccc([N+](=O)[O-])cc2Nc2ncccn2)CC1`, the IC50 in data set [1] is more than 50 µM.

In the case of `CN1CCN(c2cc(F)c(-c3ccc(C(=O)NCCCN4CCOCC4)cc3)cc2Nc2ncnc(Cl)c2N)CC1`, the IC50 is 70.1 µM in the data set on K562; 17.3 µM in the data set on MOLM-13; more than 100 µM in the data set with HUVEC; 25.6 µM in the data set on MV4-11; 0.021 µM in data set [1]. For the same compound, the Papp at 4 h in data set [2] was determined as 9.14 ×10⁻⁶ cm/s.

In data set [1], `CN1CCN(c2ccc(-c3ccc(C(=O)N4CCC(O)CC4)cc3)cc2Nc2ncnc(Cl)c2N)CC1` came in with an IC50 of 0.11 µM.

For the compound `CCN1CCN(C(=O)c2ccc(-c3ccc(N4CCN(C)CC4)c(Nc4ncnc(Cl)c4N)c3F)cc2)CC1`, in data set [1], the IC50 was found to be 112 µM.

For `CN1CCN(c2ccc([N+](=O)[O-])cc2Nc2nccc(N)n2)CC1`, the 50% inhibitory concentration (IC50) in data set [1] was more than 50 µM.

For the compound `Cc1c(-c2ccc(C(=O)N(C)C)cc2)ccc(N2CCN(C)CC2)c1Nc1ncnc(Cl)c1N`, the IC50 in data set [1] worked out at 0.67 µM.

In data set [1], `CN1CCN(c2ccc(-c3ccc(C(=O)NCCCN4CCOCC4)cc3)cc2Nc2ncnc(Cl)c2N)CC1` yielded an IC50 of 0.16 µM.

With `CN1CCN(c2cc(F)c(-c3ccc(C(=O)N4CCOCC4)cc3)cc2Nc2ncnc(Cl)c2N)CC1`, the half-inhibitory concentration (IC50) in the data set on K562 is 88.7 µM; with MOLM-13, 16.5 µM; in the data set on HUVEC, more than 100 µM; with MV4-11 it was 19.6 µM; in data set [1] it was 36 µM. Also, in data set [2], the Papp at 4 h turned out to be 13.7 ×10⁻⁶ cm/s.

In data set [1], `CN1CCN(c2ccc(-c3ccc(C(=O)NCCN4CCOCC4)cc3)c(F)c2Nc2ncnc(Cl)c2N)CC1` had an IC50 of 102 µM.

`CN1CCN(c2ccc(-c3ccc(C(=O)N(C)C)cc3)c(F)c2Nc2ncnc(Cl)c2N)CC1` displayed a half-inhibitory concentration (IC50) in data set [1] of 240 µM.

With `CN1CCN(c2ccc([N+](=O)[O-])cc2Nc2ncncc2N)CC1`, the half-maximal inhibitory concentration (IC50) in data set [1] was more than 50 µM.

`CN1CCN(c2ccc(-c3ccc(C(=O)N4CCOCC4)cc3)cc2Nc2ncnc(Cl)c2N)CC1` registered an IC50 in data set [1] of 0.19 µM.

The compound `CN1CCN(c2ccc([N+](=O)[O-])cc2Nc2ncnc(Cl)c2[N+](=O)[O-])CC1` had an IC50 in data set [1] of more than 50 µM.

`CN1CCN(c2ccc([N+](=O)[O-])cc2Nc2ncccc2N)CC1`: the IC50 in data set [1] is more than 50 µM.

In turn, `Cc1cc(N2CCN(C)CC2)c(Nc2ncnc(Cl)c2N)cc1-c1ccc(C(=O)NCCCN2CCOCC2)cc1` yielded an IC50 in data set [1] of 465 µM.

On to `CN1CCN(c2ccc([N+](=O)[O-])cc2Nc2cc(N(C)C)ncn2)CC1`, for which the IC50 in data set [1] is more than 50 µM.

`CN1CCC(C(=O)Nc2ccc(-c3ccc(N4CCN(C)CC4)c(Nc4ncnc(Cl)c4N)c3F)cc2)CC1` showed an IC50 in data set [1] of 105 µM.

Regarding `CN1CCN(c2ccc(-c3ccc(C(=O)NC4CCOCC4)cc3)cc2Nc2ncnc(Cl)c2N)CC1`, in data set [1], the IC50 turned out to be 0.42 µM.

With `CCN1CCN(c2ccc([N+](=O)[O-])cc2Nc2ncnc(Cl)c2N)CC1`, the IC50 in data set [1] came to 38.1 µM.

For the compound `CN1CCC(NC(=O)c2ccc(-c3ccc(N4CCN(C)CC4)c(Nc4ncnc(Cl)c4N)c3)cc2)CC1`, the IC50 in data set [1] was 0.23 µM.

Compound `CN1CCN(c2ccc([N+](=O)[O-])cc2Nc2cc(N3CCC3)ncn2)CC1` returned an IC50 in data set [1] of more than 50 µM.

For orientation: inhibition means the percentage by which the read-out fell short of the control. A high value points to a strong effect. In turn, `CN1CCN(c2ccc([N+](=O)[O-])cc2Nc2ncnc3ccccc23)CC1` registered an inhibition in data set [3] of 35.8%.

`CN1CCN(c2ccc(-c3ccc(C(=O)NCCN4CCOCC4)cc3)cc2Nc2ncnc(Cl)c2N)CC1` returned an IC50 in data set [1] of 0.18 µM.

The compound `CN1CCN(c2ccc([N+](=O)[O-])cc2Nc2cc(Cl)nc(N)n2)CC1` gave an IC50 in data set [1] of 20.4 µM.
